{
  "source": "ChEMBL document CHEMBL4715813",
  "about": "“Allicin-inspired pyridyl disulfides as antimicrobial agents for multidrug-resistant Staphylococcus aureus” (Eur J Med Chem, 2018)",
  "key": {"Staphylococcus aureus [1]": {"tested_on": "Staphylococcus aureus", "assay": "Synergistic antibacterial activity against methicillin-resistant Staphylococcus aureus ATCC 43300 in presence of vancomycin by disc diffusion method", "type": "functional, organism-based"}, "Enterococcus faecium": {"tested_on": "Enterococcus faecium", "assay": "Antibacterial activity against vancomycin-resistant Enterococcus faecium ATCC 700221 assessed as zone of inhibition by disc diffusion method", "type": "functional"}, "Staphylococcus aureus [2]": {"tested_on": "Staphylococcus aureus", "assay": "Antibacterial activity against methicillin-susceptible Staphylococcus aureus ATCC 25923 assessed as zone of inhibition by disc diffusion method", "type": "functional"}, "Staphylococcus aureus [3]": {"tested_on": "Staphylococcus aureus", "assay": "Antibacterial activity against vancomycin-intermediate resistant Staphylococcus aureus Mu50 ATCC 700699 assessed as zone of inhibition by disc diffusion method", "type": "functional"}, "Staphylococcus aureus [4]": {"tested_on": "Staphylococcus aureus", "assay": "Antibacterial activity against methicillin-susceptible Staphylococcus aureus ATCC 25923 assessed as bacterial growth inhibition incubated for 20 hrs by broth dilution method", "type": "functional", "summary_of_the_method": "(§1)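 Broth microdilution: 0.5 McFarland suspension from an overnight culture, diluted 1:100 in cation-adjusted Mueller Hinton broth (CAMHB), given serial dilutions of test agent for 20 h at 37 °C. MIC is the lowest concentration with no visible growth.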"}, "Staphylococcus aureus [5]": {"tested_on": "Staphylococcus aureus", "assay": "Ratio of MBC to MIC against methicillin-susceptible Staphylococcus aureus ATCC 25923", "type": "functional", "summary_of_the_method": "(§2)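 For MBC, 5 μL from each well was spotted on agar and incubated overnight; MBC is the lowest concentration with no visible growth. Ratio taken as MBC over MIC.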"}, "Staphylococcus aureus [6]": {"tested_on": "Staphylococcus aureus", "assay": "Antibacterial activity against methicillin-resistant Staphylococcus aureus ATCC 43300 assessed as bacterial growth inhibition incubated for 20 hrs by broth dilution method", "type": "functional", "summary_of_the_method": "as §1"}, "Staphylococcus aureus [7]": {"tested_on": "Staphylococcus aureus", "assay": "Bactericidal activity against methicillin-resistant Staphylococcus aureus ATCC 43300 assessed as bacterial killing incubated for over night", "type": "functional", "summary_of_the_method": "as §2"}, "Staphylococcus aureus [8]": {"tested_on": "Staphylococcus aureus", "assay": "Ratio of MBC to MIC against methicillin-resistant Staphylococcus aureus ATCC 43300", "type": "functional", "summary_of_the_method": "as §2"}, "Staphylococcus aureus [9]": {"tested_on": "Staphylococcus aureus", "assay": "Antibacterial activity against heterogeneous vancomycin-intermediate Staphylococcus aureus Mu3 ATCC 700698 assessed as bacterial growth inhibition incubated for 20 hrs by broth dilution method", "type": "functional", "summary_of_the_method": "as §1"}, "Staphylococcus aureus [10]": {"tested_on": "Staphylococcus aureus", "assay": "Bactericidal activity against heterogeneous vancomycin-intermediate Staphylococcus aureus Mu3 ATCC 700698 assessed as bacterial killing incubated for over night", "type": "functional", "summary_of_the_method": "as §2"}, "Staphylococcus aureus [11]": {"tested_on": "Staphylococcus aureus", "assay": "Antibacterial activity against vancomycin-intermediate resistant Staphylococcus aureus Mu50 ATCC 700699 assessed as bacterial growth inhibition incubated for 20 hrs by broth dilution method", "type": "functional", "summary_of_the_method": "as §1"}, "Staphylococcus aureus [12]": {"tested_on": "Staphylococcus aureus", "assay": "Bactericidal activity against vancomycin-intermediate resistant Staphylococcus aureus Mu50 ATCC 700699 assessed as bacterial killing incubated for over night", "type": "functional", "summary_of_the_method": "as §2"}, "Staphylococcus aureus [13]": {"tested_on": "Staphylococcus aureus", "assay": "Ratio of MBC to MIC against vancomycin-intermediate resistant Staphylococcus aureus Mu50 ATCC 700699", "type": "functional", "summary_of_the_method": "as §2"}, "Staphylococcus aureus [14]": {"tested_on": "Staphylococcus aureus", "assay": "Antibacterial activity against vancomycin-resistant Staphylococcus aureus HIP11714 assessed as inhibition of bacterial growth incubated for 20 hrs by broth microdilution method", "type": "functional", "settings": "HIP11714, 20 h", "summary_of_the_method": "as §1"}, "Staphylococcus aureus [15]": {"tested_on": "Staphylococcus aureus", "assay": "Bactericidal activity against Vancomycin-resistant Staphylococcus aureus HIP11714 assessed as bacterial killing incubated for over night", "type": "functional", "summary_of_the_method": "as §2"}, "Staphylococcus aureus [16]": {"tested_on": "Staphylococcus aureus", "assay": "Ration of MBC to MIC against Vancomycin-resistant Staphylococcus aureus HIP11714", "type": "functional", "summary_of_the_method": "as §2"}, "Staphylococcus aureus [17]": {"tested_on": "Staphylococcus aureus", "assay": "Antibacterial activity against vancomycin-intermediate Staphylococcus aureus clinical isolate 12 assessed as bacterial growth inhibition after 20 hrs by broth microdilution assay", "type": "functional", "summary_of_the_method": "as §1"}, "Staphylococcus aureus [18]": {"tested_on": "Staphylococcus aureus", "assay": "Antibacterial activity against vancomycin-resistant Staphylococcus aureus clinical isolate 10 assessed as bacterial growth inhibition after 20 hrs by broth microdilution assay", "type": "functional", "summary_of_the_method": "as §1"}, "Staphylococcus aureus [19]": {"tested_on": "Staphylococcus aureus", "assay": "Antibacterial activity against vancomycin-resistant Staphylococcus aureus HIP11714 assessed as inhibition of bacterial growth measured between 2 and 4 passages at 0.5 times of MIC incubated for 20 hrs by resistant development assay", "type": "functional, organism-based"}, "Staphylococcus aureus [20]": {"tested_on": "Staphylococcus aureus", "assay": "Antibacterial activity against methicillin-susceptible Staphylococcus aureus ATCC 25923 in presence of glutathione", "type": "functional", "summary_of_the_method": "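Broth microdilution MIC: a 0.5 McFarland suspension from overnight culture was diluted 1:100 in cation-adjusted Mueller Hinton broth supplemented with glutathione 100 μM. It was exposed to serial dilutions for 20 h at 37 °C. MIC was taken as the lowest concentration with no visible growth.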"}, "Staphylococcus aureus [21]": {"tested_on": "Staphylococcus aureus", "assay": "Antibacterial activity against methicillin-susceptible Staphylococcus aureus ATCC 25923 in presence of 0.05% v/v albumin", "type": "functional"}, "Staphylococcus aureus [22]": {"tested_on": "Staphylococcus aureus", "assay": "Antibacterial activity against methicillin-susceptible Staphylococcus aureus ATCC 25923 in presence of 10% v/v serum", "type": "functional"}, "Staphylococcus aureus [23]": {"tested_on": "Staphylococcus aureus", "assay": "Antibacterial activity against methicillin-susceptible Staphylococcus aureus ATCC 25923 assessed as delayed bacterial proliferation at 0.25 times of MIC for 10 hrs", "type": "functional, organism-based"}, "Staphylococcus aureus [24]": {"tested_on": "Staphylococcus aureus", "assay": "Antibacterial activity against methicillin-susceptible Staphylococcus aureus ATCC 25923 assessed as delayed bacterial proliferation at 0.5 times of MIC for 15 hrs", "type": "functional, organism-based"}, "Staphylococcus aureus [25]": {"tested_on": "Staphylococcus aureus", "assay": "Bacteriostatic activity against methicillin-susceptible Staphylococcus aureus ATCC 25923 assessed as reduction in colony forming unit at 1 times of MIC measured up to 4 hrs by time kill assay", "type": "functional, organism-based", "settings": "time hrs <=4", "summary_of_the_method": "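Time-kill: a 1:100 dilution of 0.5 McFarland S. aureus […] suspension was exposed to 0, 1 and 4× MIC. At 0, 1, 2 and 4 h, samples were serially diluted in PBS and plated on MHA. CFU were counted after 30 h incubation.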"}, "Staphylococcus aureus [26]": {"tested_on": "Staphylococcus aureus", "assay": "Induction of membrane permeabilization in methicillin-susceptible Staphylococcus aureus ATCC 25923 assessed as cell viability at 1 to 5 times of MIC incubated for 5 mins by SYTO9 and PI staining based fluorescence assay", "type": "functional, organism-based", "summary_of_the_method": "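S. aureus […] was grown to OD600 0.4 in LB, washed with PBS and resuspended in 100 mM potassium phosphate pH 7.0 with 5 mM MgSO4. […] Controls were DMSO 5% and nisin 25 μg/mL. SYTO 9/propidium iodide staining ran 15 min at r.t. in the dark, and the green/red ratio (ex 485; em 535/595 nm) was read. Data are mean ± SEM, n = 3.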"}, "Staphylococcus aureus [27]": {"tested_on": "Staphylococcus aureus", "assay": "Disruption of membrane potential in Staphylococcus aureus at 3 to 30 uM by DiOC2(3) probe based flow cytometric analysis", "type": "functional, organism-based", "settings": "dose 3-30 µM, TDE = time-dependent effect", "summary_of_the_method": "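An overnight S. aureus culture was diluted 1:100 in LB, shaken 2 h at 37 °C, then diluted to a final 1:200. Cells were treated with 3–30 μM, DMSO 2% vehicle or CCCP at 37 °C with shaking. At 15 and 30 min, samples were stained 20 min with DiOC2(3). Flow cytometry used ex 488 nm, green 530/30 and red 585/42, reported as red/green ratio (mean ± SEM).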"}, "Staphylococcus aureus [28]": {"tested_on": "Staphylococcus aureus", "assay": "Antibacterial activity against heterogeneous vancomycin-intermediate Staphylococcus aureus Mu3 ATCC 700698 assessed as bacterial growth inhibition measured between 5 to 7 passages by broth dilution method", "type": "functional", "summary_of_the_method": "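Serial passage with hVISA Mu3, VISA and VRSA strains grown at 0.5× MIC of agent (± equimolar vancomycin). […] MIC was read visually at each passage.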"}},
  "note": "The source made the active and inactive calls. No cut-off for these calls is given here.",
  "data": [
    {"compound": "CCCCCCCCSSc1ccccn1", "values": [
      {"measurement": "Activity", "setting": "Staphylococcus aureus [1]", "result": "Active"},
      {"measurement": "diameter of the inhibition zone (DIZ)", "setting": "Enterococcus faecium", "result": 12, "unit": "mm"},
      {"measurement": "diameter of the inhibition zone (DIZ)", "setting": "Staphylococcus aureus [2]", "result": 30, "unit": "mm"},
      {"measurement": "diameter of the inhibition zone (DIZ)", "setting": "Staphylococcus aureus [3]", "result": 43, "unit": "mm"},
      {"measurement": "MIC", "setting": "Staphylococcus aureus [4]", "result": 12.5, "unit": "µM"},
      {"measurement": "Ratio", "setting": "Staphylococcus aureus [5]", "result": ">4"},
      {"measurement": "MIC", "setting": "Staphylococcus aureus [6]", "result": 6.25, "unit": "µM"},
      {"measurement": "MBC", "setting": "Staphylococcus aureus [7]", "result": "> 50", "unit": "µM"},
      {"measurement": "Ratio", "setting": "Staphylococcus aureus [8]", "result": ">8"},
      {"measurement": "MIC", "setting": "Staphylococcus aureus [9]", "result": 12.5, "unit": "µM"},
      {"measurement": "MBC", "setting": "Staphylococcus aureus [10]", "result": "> 50", "unit": "µM"},
      {"measurement": "MIC", "setting": "Staphylococcus aureus [11]", "result": 3.13, "unit": "µM"},
      {"measurement": "MBC", "setting": "Staphylococcus aureus [12]", "result": 25, "unit": "µM"},
      {"measurement": "Ratio", "setting": "Staphylococcus aureus [13]", "result": 8},
      {"measurement": "MIC", "setting": "Staphylococcus aureus [14]", "result": 6.25, "unit": "µM"},
      {"measurement": "MBC", "setting": "Staphylococcus aureus [15]", "result": "> 50", "unit": "µM"},
      {"measurement": "Ratio", "setting": "Staphylococcus aureus [16]", "result": ">8"},
      {"measurement": "MIC50", "setting": "Staphylococcus aureus [17]", "result": 12.5, "unit": "µM"},
      {"measurement": "MIC90", "setting": "Staphylococcus aureus [17]", "result": 12.5, "unit": "µM"},
      {"measurement": "MIC50", "setting": "Staphylococcus aureus [18]", "result": 6.25, "unit": "µM"},
      {"measurement": "MIC90", "setting": "Staphylococcus aureus [18]", "result": 12.5, "unit": "µM"},
      {"measurement": "Activity", "setting": "Staphylococcus aureus [19]", "result": "Active"},
      {"measurement": "MIC", "setting": "Staphylococcus aureus [20]", "result": 50, "unit": "µM"},
      {"measurement": "MIC", "setting": "Staphylococcus aureus [21]", "result": 12.5, "unit": "µM"},
      {"measurement": "MIC", "setting": "Staphylococcus aureus [22]", "result": 25, "unit": "µM"},
      {"measurement": "Activity", "setting": "Staphylococcus aureus [23]", "result": "Active"},
      {"measurement": "Activity", "setting": "Staphylococcus aureus [24]", "result": "Active"},
      {"measurement": "Activity", "setting": "Staphylococcus aureus [25]", "result": "Active"},
      {"measurement": "Activity", "setting": "Staphylococcus aureus [26]", "result": "inactive"},
      {"measurement": "Activity", "setting": "Staphylococcus aureus [27]", "result": "Tde"},
      {"measurement": "MIC", "setting": "Staphylococcus aureus [28]", "result": "> 50", "unit": "µM"}
    ]}
  ]
}
